# Source: ChEMBL document CHEMBL4390676, “Discovery of Bisubstrate Inhibitors for Protein N-Terminal Methyltransferase 1” (J Med Chem, 2019)
# The source made the active and inactive calls. No cut-off for these calls is given here. Residues, ends and D or L forms follow the SMILES beside them. *: point of attachment. X1 = Nc1ncnc2c1ncn2[C@@H]1O[C@H](CN(CCCN2CCC[C@H]2C(=O)*)CC[C@H](N)C(=O)O)[C@@H](O)[C@H]1O
# How the values were obtained:
# [1] = target: T1, N-terminal Xaa-Pro-Lys N-methyltransferase 1 (Homo sapiens, UniProt Q9BV86); assay: Inhibition of recombinant human full-length His6-tagged NTMT1 (1 to 222 residues) expressed in Escherichia coli BL21-CodonPlus(DE3)-RIL competent cells using peptide substrate in presence of SAM by fluorescence assay
# T1 sequence (Q9BV86 whole entry): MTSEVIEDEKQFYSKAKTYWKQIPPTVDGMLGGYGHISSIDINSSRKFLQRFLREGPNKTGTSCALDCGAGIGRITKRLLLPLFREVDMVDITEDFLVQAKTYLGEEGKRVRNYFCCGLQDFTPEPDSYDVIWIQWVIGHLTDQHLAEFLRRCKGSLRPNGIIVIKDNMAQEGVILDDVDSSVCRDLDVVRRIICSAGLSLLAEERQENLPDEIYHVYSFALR
# Method in brief: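 SAHH-coupled fluorescence assay that tracks SAH formation by NTMT1. SAM and peptide substrate GPKRIA are each at their Km values. IC50 is taken from dose–response curves, n = 3.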
# [2] = target: T2, Histone-lysine N-methyltransferase SETD7 (Homo sapiens) (UniProt Q8WTS6); assay: (§1) Inhibition of human His-tagged SETD7 (1 to 366 residues) expressed in Escherichia coli assessed as enzyme residual activity at 33 uM using H3-21 peptide as substrate preincubated for 10 mins in presence of SAM followed by substrate addition by fluorescence assay relative to control
# T2 sequence (whole entry): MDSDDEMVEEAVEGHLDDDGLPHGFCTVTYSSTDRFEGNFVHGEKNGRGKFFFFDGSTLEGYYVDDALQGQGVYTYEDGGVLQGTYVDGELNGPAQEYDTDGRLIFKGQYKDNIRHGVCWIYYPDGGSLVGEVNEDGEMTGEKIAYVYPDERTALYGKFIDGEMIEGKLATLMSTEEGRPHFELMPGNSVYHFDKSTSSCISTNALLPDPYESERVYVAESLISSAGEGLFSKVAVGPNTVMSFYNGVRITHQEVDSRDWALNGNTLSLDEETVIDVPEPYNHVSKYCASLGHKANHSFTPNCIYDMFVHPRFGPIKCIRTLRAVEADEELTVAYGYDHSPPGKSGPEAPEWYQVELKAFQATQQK
# Method in brief: (§2)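 Selectivity panel with inhibitor at 3.3, 10, 33 or 100 μM. Enzyme activity is given as percent of control, mean of duplicate experiments (n = 2).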
# [3] = target: T3, N-terminal Xaa-Pro-Lys N-methyltransferase 1 (Homo sapiens) (UniProt Q9BV86); assay: Inhibition of recombinant human full-length His6-tagged NTMT1 (1 to 222 residues) expressed in Escherichia coli BL21-CodonPlus(DE3)-RIL competent cells assessed as residual enzyme activity at 10 uM using GPKRIA as substrate preincubated for 10 mins in presence of SAM followed by substrate addition by fluorescence assay relative to control
# T3 sequence (whole entry): T1 sequence (Q9BV86 whole entry)
# Method in brief: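 NTMT1 residual activity […] with SAM and GPKRIA at Km. Values are means of triplicate experiments (n = 3).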
# [4] = target: T4, Histone-lysine N-methyltransferase EHMT2 (Homo sapiens) (UniProt Q96KQ7); assay: as §1, with “G9a (913” for “SETD7 (1”, “1193” for “366”, “coli BL21-CodonPlus(DE3)-RIL” for “coli”, “100” for “33”; method in brief: as §2
# T4 sequence (whole entry): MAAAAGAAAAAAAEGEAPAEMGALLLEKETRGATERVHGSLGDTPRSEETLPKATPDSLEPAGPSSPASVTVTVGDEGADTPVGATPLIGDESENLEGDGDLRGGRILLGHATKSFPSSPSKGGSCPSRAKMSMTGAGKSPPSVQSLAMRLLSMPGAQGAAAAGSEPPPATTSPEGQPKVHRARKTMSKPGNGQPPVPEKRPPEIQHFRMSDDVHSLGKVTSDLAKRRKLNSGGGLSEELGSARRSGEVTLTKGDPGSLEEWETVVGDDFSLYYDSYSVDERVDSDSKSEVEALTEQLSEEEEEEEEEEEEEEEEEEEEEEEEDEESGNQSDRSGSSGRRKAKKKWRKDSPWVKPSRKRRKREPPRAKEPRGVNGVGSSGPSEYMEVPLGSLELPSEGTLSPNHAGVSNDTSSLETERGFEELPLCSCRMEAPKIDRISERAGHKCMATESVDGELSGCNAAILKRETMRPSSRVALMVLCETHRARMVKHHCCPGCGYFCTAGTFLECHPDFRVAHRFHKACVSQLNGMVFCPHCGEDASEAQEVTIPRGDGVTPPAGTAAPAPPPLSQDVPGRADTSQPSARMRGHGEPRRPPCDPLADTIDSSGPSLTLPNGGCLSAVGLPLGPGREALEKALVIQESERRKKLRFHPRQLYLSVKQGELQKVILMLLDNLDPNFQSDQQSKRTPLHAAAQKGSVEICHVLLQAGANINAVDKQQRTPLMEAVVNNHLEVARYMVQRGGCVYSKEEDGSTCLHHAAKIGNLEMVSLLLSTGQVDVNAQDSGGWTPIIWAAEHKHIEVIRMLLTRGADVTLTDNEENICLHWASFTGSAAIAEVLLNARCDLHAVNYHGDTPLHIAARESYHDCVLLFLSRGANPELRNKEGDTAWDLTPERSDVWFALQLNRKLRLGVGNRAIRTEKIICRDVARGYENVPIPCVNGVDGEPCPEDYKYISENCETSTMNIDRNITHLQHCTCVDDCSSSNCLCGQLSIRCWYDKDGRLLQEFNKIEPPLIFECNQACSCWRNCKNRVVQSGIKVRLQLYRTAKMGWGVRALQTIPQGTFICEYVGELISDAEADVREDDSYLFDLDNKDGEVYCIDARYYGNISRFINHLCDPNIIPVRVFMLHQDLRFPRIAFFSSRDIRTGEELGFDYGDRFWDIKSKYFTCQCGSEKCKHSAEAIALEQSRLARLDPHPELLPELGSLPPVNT
# [5] = target: T3, N-terminal Xaa-Pro-Lys N-methyltransferase 1 (Homo sapiens); assay: Bi-substrate inhibition of recombinant human full-length His6-tagged NTMT1 (1 to 222 residues) expressed in Escherichia coli BL21-CodonPlus(DE3)-RIL competent cells using varying levels of GPKRIA as substrate preincubated for 10 mins in presence of varying levels of SAM followed by substrate addition by fluorescence assay
# Method in brief: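 Kinetic mechanism study in the SAHH-coupled fluorescence assay. IC50 curves were run at varying SAM with fixed GPKRIA, and at varying GPKRIA with fixed SAM. IC50 values were plotted against SAM or peptide concentration by linear regression.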
# [6] = target: T3, N-terminal Xaa-Pro-Lys N-methyltransferase 1 (Homo sapiens); assay: (§3) Inhibition of recombinant human full-length His6-tagged NTMT1 (1 to 222 residues) expressed in Escherichia coli BL21-CodonPlus(DE3)-RIL competent cells assessed as reduction in GPKRIA trimethylation at 100 nM preincubated for 10 mins in presence of SAM followed by GPKRIA addition and measured after 20 mins by MALDI TOF-MS analysis
# Method in brief: (§4)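 Orthogonal MALDI-MS assay that directly follows α-N-amine methylation of substrate peptide GPKRIA by NTMT1 over 20 min. Methylated peptide products were monitored by mass spectrometry.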
# [7] = target: Protein arginine N-methyltransferase 1 (Rattus norvegicus, UniProt Q63009); assay: Inhibition of rat His6-tagged PRMT1 expressed in Escherichia coli BL21(DE3) using H4-21 peptide as substrate preincubated for 10 mins in presence of SAM followed by substrate addition by fluorescence assay
# Protein arginine N-methyltransferase 1, sequence (Q63009 whole entry): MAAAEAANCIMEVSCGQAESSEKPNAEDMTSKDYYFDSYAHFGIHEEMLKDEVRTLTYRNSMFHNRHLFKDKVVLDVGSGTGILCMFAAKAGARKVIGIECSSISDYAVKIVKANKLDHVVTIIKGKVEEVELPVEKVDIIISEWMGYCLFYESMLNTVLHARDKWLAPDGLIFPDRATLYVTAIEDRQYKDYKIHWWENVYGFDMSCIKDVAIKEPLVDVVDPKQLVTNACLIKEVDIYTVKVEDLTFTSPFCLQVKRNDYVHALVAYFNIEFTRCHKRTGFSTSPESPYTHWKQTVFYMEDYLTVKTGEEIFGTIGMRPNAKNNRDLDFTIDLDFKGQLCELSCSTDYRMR
# [8] = target: Protein arginine N-methyltransferase 1 (Rattus norvegicus) (UniProt Q63009); assay: Inhibition of rat His6-tagged PRMT1 expressed in Escherichia coli BL21(DE3) assessed as enzyme residual activity at 3.3 uM using H4-21 peptide as substrate preincubated for 10 mins in presence of SAM followed by substrate addition by fluorescence assay relative to control; method in brief: as §2
# Protein arginine N-methyltransferase 1 (Rattus norvegicus), sequence (Q63009 whole entry, looked up): as the sequence (Q63009 whole entry) above
# [9] = Inhibition of Trypanosoma brucei N-terminal His6-tagged PRMT7 expressed in Escherichia coli BL21-CodonPlus(DE3)-RIL using H4-21 peptide as substrate preincubated for 10 mins in presence of SAM followed by substrate addition by fluorescence assay
# [10] = target: T3, N-terminal Xaa-Pro-Lys N-methyltransferase 1 (Homo sapiens); assay: as §3, with “di-methylation” for “trimethylation”; method in brief: as §4
# [11] = target: T2, Histone-lysine N-methyltransferase SETD7 (Homo sapiens); assay: Inhibition of human His-tagged SETD7 (1 to 366 residues) expressed in Escherichia coli assessed as enzyme residual activity at 3.3 uM using H3-21 peptide as substrate preincubated for 10 mins in presence of SAM followed by substrate addition by fluorescence assay relative to control; method in brief: as §2
# [12] = target: T2, Histone-lysine N-methyltransferase SETD7 (Homo sapiens); assay: Inhibition of human His-tagged SETD7 (1 to 366 residues) expressed in Escherichia coli assessed as enzyme residual activity at 10 uM using H3-21 peptide as substrate preincubated for 10 mins in presence of SAM followed by substrate addition by fluorescence assay relative to control; method in brief: as §2
# [13] = target: T3, N-terminal Xaa-Pro-Lys N-methyltransferase 1 (Homo sapiens); assay: Inhibition of recombinant human full-length His6-tagged NTMT1 (1 to 222 residues) expressed in Escherichia coli BL21-CodonPlus(DE3)-RIL competent cells at 10 uM using GPKRIA as substrate preincubated for 10 mins in presence of SAM followed by substrate addition by fluorescence assay
smiles,measurement,setting,value
N=C(N)NCCC[C@H](NC(=O)[C@H](CCCNC(=N)N)NC(=O)[C@H](CCCNC(=N)N)NC(=O)[C@@H]1CCCN1C(=O)CNCCCN(CC[C@H](N)C(=O)O)C[C@H]1O[C@@H](n2cnc3c(N)ncnc32)[C@H](O)[C@@H]1O)C(=O)N[C@@H](CO)C(N)=O,IC50,[1],0.94 µM
CC[C@H](C)[C@H](NC(=O)[C@H](CCCNC(=N)N)NC(=O)[C@H](CCCCN)NC(=O)[C@@H]1CCCN1C(=O)[C@@H]1CCCN1CCCN(CC[C@H](N)C(=O)O)C[C@H]1O[C@@H](n2cnc3c(N)ncnc32)[C@H](O)[C@@H]1O)C(=O)N[C@@H](C)C(N)=O (X1-PKRIA-NH2),Activity,[2],97%
same,Activity,[3],14%
same,Activity,[4],78%
same,inhibition,[5],Active
same,inhibition,[6],Active
same,IC50,[7],> 33 µM
same,Activity,[8],97%
same,IC50,[9],> 10 µM
same,inhibition,[10],Active
same,Activity,[11],94%
same,Activity,[12],99%
"Nc1ncnc2c1ncn2C1O[C@H](CN(CCCN2CCC[C@H]2C(=O)O)CC[C@H](N)C(=O)O)[C@@H](O)[C@H]1O (single isomer, unassigned)",inhibition,[13],inactive
